# Source: PubChem BioAssay (several laboratories)
# MT stabilizer: microtubule stabilization, imaging screen; HeLa tubulin immunostaining HCS, 24 h; share of cells brighter than vehicle mean+2SD; % tubulin-high responders, % at 10 µM; actives 0.83% (n = 200,000); AID 2205;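 active = plate Z-score above 3 for both tubulin-high and condensed-nucleus cell shares, with cell loss under 80%, at 10 µM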;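 note: anti alpha tubulin signal scored within the nucleus-defined area of each cell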
# ROMK mod: modulators of human ROMK potassium channel; P48048; Tet-inducible ROMK, thallium flux fluorescence; actives lie on both sides; B-score at 10 µM; actives 2% (n = 130,000); AID 1918;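 active = signal ratio slope over the read window, or its plate-corrected B-score, at least 3 SD from the plate mean, either direction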;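 note: B-score of the F/F0 ratio slope over 7 to 12 s after thallium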
# Target sequence (P48048 whole entry, looked up): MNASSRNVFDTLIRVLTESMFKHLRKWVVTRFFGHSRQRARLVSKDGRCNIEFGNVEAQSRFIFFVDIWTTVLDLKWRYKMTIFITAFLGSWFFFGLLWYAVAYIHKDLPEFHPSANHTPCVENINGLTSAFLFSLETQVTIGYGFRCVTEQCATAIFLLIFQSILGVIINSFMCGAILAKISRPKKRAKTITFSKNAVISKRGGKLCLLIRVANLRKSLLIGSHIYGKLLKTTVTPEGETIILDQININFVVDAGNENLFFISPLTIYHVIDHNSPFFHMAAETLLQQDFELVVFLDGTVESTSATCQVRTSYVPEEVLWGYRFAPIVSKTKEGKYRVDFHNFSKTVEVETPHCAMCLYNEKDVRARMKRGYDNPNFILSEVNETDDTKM
# bCat nuc transl: modulators of beta-catenin nuclear translocation; HeLa beta-catenin nuclear translocation, immunofluorescence imaging; nuclear translocation activity, % at 5 µM; actives 0.3% (n = 190,000); AID 1665;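 active = nuclear translocation activity above 50% at 5 µM, with a well cell count of 50 or more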;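 note: per-cell ratio of nuclear to cytoplasmic median beta-catenin stain intensity; plate controls were DMSO negative control for no effect and GSK-3 inhibitor IX positive control for full effect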
#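 Technique: fluorescence imaging of beta-catenin antibody stain plus DAPI / Material: human HeLa cell line / Incubation: compound treatment 24 h, 37°C, 5% CO2 / Read-out basis: % activation of per-cell nuclear versus cytoplasmic median beta-catenin signal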
# ROMK retest: human ROMK channel modulation, retest confirmation. shares compounds with ROMK mod. ROMK thallium flux, fluorescence ratio; stronger effect = lower value. normalized thallium flux (F/F0 slope) at 10 µM. actives 54% (n = 3,000). AID 1917;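 active = Flux at 10 µM at least 3 SD below or above vehicle control mean in one or both replicates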
# * hit, by the source's call; ? = inconclusive; · = not tested or not shown. Hits are enriched below; roughly 1.9% of the tested compounds scored in any of these assays.
SMILES,MT stabilizer,ROMK mod,bCat nuc transl,ROMK retest
CCc1nc(SCC(=O)N2CCN(c3ccccc3)CC2)c2c(=O)n(C)c(=O)n(C)c2n1,4,·,1,·
CC(C)CC(NS(=O)(=O)c1ccccc1)C(=O)O (configuration not stated),1,0.63,-4,·
COc1ccc(C(=O)COC(=O)c2cc(S(=O)(=O)NCc3ccccc3)ccc2O)cc1,1,0.52,-3,·
CCCCOC(=O)c1[nH]c2c(c1C)C(=O)CC(c1cc(OC)c(OC)c(OC)c1)C2 (configuration not stated),6,·,-1,·
OCCC1CN(Cc2cn[nH]c2C2CCCCC2)CCN1C1CCCCC1 (configuration not stated),3,-0.76,0,·
O=C(CCN=C1NS(=O)(=O)c2ccccc21)N1CCc2ccccc2C1,3,-0.53,1,·
O=C(CC12CC3CC(CC(C3)C1)C2)NCO,4,0.11,-1,·
Cc1ccc(C)c(NC(=O)/C(C#N)=C/c2ccc(Sc3nncn3C)c([N+](=O)[O-])c2)c1,3,-3.1*,-1,0.06*
CCOC(=O)c1cnc2ccc(OC)cc2c1NCCc1ccc(OC)c(OC)c1,3,-4.1*,-1,0.055*
O=C(Cc1nc2ccccc2[nH]1)c1cccc([N+](=O)[O-])c1,·,·,0,?
CCOC(=O)C(CC)Sc1nnc(COc2ccc(C)cc2)n1-c1ccccc1 (configuration not stated),3,-4.5*,-3,0.066*
COc1cccc(-c2csc(N3CCN(C(=O)Nc4ccc(F)cc4)CC3)n2)c1,3,-2.3,-4,·
COC(=O)C1=C(C)N=C2SC(C#N)=C(N)N2C1c1ccc(OC)cc1 (configuration not stated),8,0.0042,0,·
NC(=O)C1CCN(C(=O)c2ccc3c(=O)n(Cc4ccco4)c(SCC(=O)c4ccc(F)cc4)nc3c2)CC1,2,2.8*,-4,0.092
Oc1ccc(C(=S)N2CCN(c3cccc(Cl)c3)CC2)cc1,7,1.2,-1,·
Cc1ccc(NC(=O)C2CCN(S(C)(=O)=O)CC2)cc1C,2,1.6*,·,0.077
Clc1ccc(OCCn2ccnc2)c2ccccc12,4,-3.2*,0,?
CN(C(=O)c1cc2c(s1)-c1ccccc1S(=O)(=O)C2)c1ccccc1,·,-0.45,1,·
Cc1ccc(S(=O)(=O)Oc2ccc(/C=N/NC(=O)c3nn(C)cc3[N+](=O)[O-])cc2)cc1,4,·,-2,·
CCN(CC)C(=O)CSc1nc2sc(C)c(C)c2c(=O)[nH]1,4,·,0,0.076
C=CCn1c(COc2ccc(Cl)cc2)nnc1SCc1ccc(C#N)cc1,5,·,-1,?
Cn1c(SCC(=O)NNC(=O)Cc2ccccc2)nnc1-c1ccccc1,4,1.5,2,·
N#C/C(=C\c1c[nH]c2ccccc12)c1nnc2n1CCCCC2,3,·,1,·
COc1ccc(C2CC(=O)C=C(NCc3ccc4c(c3)OCO4)C2)cc1 (configuration not stated),·,1,0,·
Cc1ccccc1-c1oc(C)c(C)[n+]1[O-],·,-0.72,-1,·
SMILES,MT stabilizer,ROMK mod,bCat nuc transl,ROMK retest
COc1ccc(Nc2nc(-c3sc(N)nc3C)cs2)cc1,1,·,2,·
Cc1cc(C)nc(SCc2ccc(C(=O)NNC(=O)Nc3cccc(Cl)c3)cc2)n1,1,-1,-1,·
CC1=CC=CN2C1=NC(=O)CC2(C)C(=O)N(CC(=O)NC1CCCC1)c1cc(C)cc(C)c1 (configuration not stated),2,0.87,0,·
Cc1ccccc1Nc1ncnc(N)n1,2,-0.29,4,·
CCCCOC(=O)Nc1cc(C(=O)OC)ccc1C(=O)OC,2,3.8*,0,0.073
CC(C)(C)c1ccc(Cn2c(=N)n(CC(O)c3ccco3)c3ccccc32)cc1 (configuration not stated),9.5*,-2.7*,-1,0.051*
CCC(C)NCCCOc1ccc(Cl)cc1C(C)(C)C (configuration not stated),4,0.23,-5,·
COc1cccc(-c2nc(NCCN3CCOCC3)c3ccccc3n2)c1O,6,-0.84,1,·
Cc1ccc2[nH]c3c(NCc4ccco4)ncnc3c2c1,9,-3.4*,-2,0.065*
COc1ccccc1C1NC=C([N+](=O)[O-])C=C1[N+](=O)[O-] (configuration not stated),4,·,-2,0.051*
CC(Cc1ccsc1)NC(=O)CCc1nnc(COc2ccccc2)o1 (configuration not stated),5,-0.045,-1,·
FC(F)(F)c1cc(-c2ccco2)nc(NCc2ccccc2)n1,3,0.053,1,·
Cc1cc(-c2cc(-c3ccccc3)on2)nc(NCC2CC2)n1,·,·,-2,·
CCOC(=O)c1ccc(NC(=O)COc2ccc(-n3cnnn3)cc2)cc1,2,1.4,0,0.089
CCOC(=O)C1=C(N)n2c(s/c(=C\c3cccs3)c2=O)=C(C(=O)OCC)C1c1cccs1 (configuration not stated),45*,·,99*,·
C[n+]1cccc2cccc([O-])c21,·,·,3,·
